Laboratory results: the RNAGym collection of RNA variant scans (doi:10.1126/science.aae0568)
This sample holds only a part of the variants without activity.

B1: tRNA (parent)
chain: GUUCCGUUGGCGUAAUGGUAACGCGUCUCCCUCCUAAGGAGAAGACUGCGGGUUCGAGUCCCGUACGGAACG

Variants of: B1
Assay: yeast fitness relative to wild type (ratio to wild type); higher = fitter; tRNA-Arg(CCU), competitive growth, 37 C, YPD
Outline: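 Changes in genotype frequencies gave Darwinian fitness relative to wild type. Frequencies were read by 100-nucleotide paired-end sequencing of gene amplicons before and after pooled Saccharomyces cerevisiae strains, carrying tRNA-Arg(CCU) gene variants at the native locus, were competed in YPD at 37°C for 24 hours in six replicates. A genotype was kept only with ≥ 100 starting reads, and estimates < 0.5 were set to 0.5.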

C11U G52C G67C and C11U C31G A45C cannot be ordered by yeast fitness: ≤ 0.5 for the first, ≤ 0.5 for the second.

C11U C34G A45C G51A A65U and C11U C27A G48A U53A C61U cannot be ordered by yeast fitness: ≤ 0.5 for the first, ≤ 0.5 for the second.

Going from C11U C62U A69C to C11U U26A C31G A37U, the yeast fitness falls from 0.842 to ≤ 0.5.

Going from C11U C27A C29A A37U A45U to C11U U13G C29U C34G C46G G58A, the yeast fitness falls from 0.54 to ≤ 0.5.

Compared with C11U C27U C31U A37G A42U G48C C49U, C11U C27U C29A C33G C66A is lower in yeast fitness: 0.54 for the first, ≤ 0.5 for the second.

Going from C11U U13C to C11U U13A, the yeast fitness falls from 0.954 to 0.832.

First: C11U C34A A70G
Second: C11U U26C U47A U64A
The yeast fitness of the first is higher: 0.581 for the first, ≤ 0.5 for the second.

Going from C11U C30A A65C to C11U C27A C46A A70U, the yeast fitness falls from 0.685 to ≤ 0.5.

Going from C11U C30U C46A to C11U G56C C62U, the yeast fitness falls from 0.821 to 0.575.

Compared with C11U C29A A57U C62U, C11U C31U G41A is higher in yeast fitness: ≤ 0.5 for the first, 0.714 for the second.

Going from C11U C49U A65C to C11U G23C, the yeast fitness rises from 0.727 to 0.757.

First: C11U C61U
Second: C11U C27G G48C C49G
The yeast fitness of the first is higher: 0.827 for the first, ≤ 0.5 for the second.

First: C11U G39C C66U
Second: C11U C29A U54A A70C
The yeast fitness of the first is higher: 0.558 for the first, ≤ 0.5 for the second.

First: C11U C55G A69C
Second: C11U U26G A43C U53C C66U A70C
The yeast fitness of the first is higher: 0.509 for the first, 0.504 for the second.

Compared with C11U G17C, C11U G25C is higher in yeast fitness: 0.768 for the first, 0.982 for the second.

Compared with C11U G17C A45G, C11U G38A A43C A65C is lower in yeast fitness: 0.586 for the first, ≤ 0.5 for the second.

First: C11U C61U A70G
Second: C11U G51A G58A A70C
The yeast fitness of the first is higher: 0.77 for the first, ≤ 0.5 for the second.

First: C11U G51A A65U
Second: C11U C55G A70C
The yeast fitness of the first is lower: ≤ 0.5 for the first, 0.541 for the second.

C11U C49G C55G C61G and C11U U19A G41A A65U cannot be ordered by yeast fitness: ≤ 0.5 for the first, ≤ 0.5 for the second.

Compared with C11U C27G C62U A65U, C11U C62G A69U is higher in yeast fitness: ≤ 0.5 for the first, 0.578 for the second.

First: C11U G50C
Second: C11U G18C G39C
The yeast fitness of the first is higher: 0.759 for the first, ≤ 0.5 for the second.

First: C11U G38A C60G
Second: C11U G38C C62G
The yeast fitness of the first is lower: ≤ 0.5 for the first, 0.542 for the second.

Compared with C11U U19A C61U G68A, C11U U16C is higher in yeast fitness: ≤ 0.5 for the first, 1.02 for the second.

Compared with C11U U16G, C11U U19A A37C A40C is lower in yeast fitness: 0.823 for the first, 0.501 for the second.

First: C11U C34G U47G
Second: C11U G17A C49U
The yeast fitness of the first is lower: ≤ 0.5 for the first, 0.596 for the second.

C11U U13C C29U A37C G39A C46A and C11U C31G C34G A43U A69C cannot be ordered by yeast fitness: ≤ 0.5 for the first, ≤ 0.5 for the second.

C11U G39C G41A and C11U G51A G56A U59C cannot be ordered by yeast fitness: ≤ 0.5 for the first, ≤ 0.5 for the second.

Compared with C11U C31G C49G C62U G67C, C11U C29G C31U is higher in yeast fitness: ≤ 0.5 for the first, 0.531 for the second.

First: C11U G25A A43G
Second: C11U U13C A42U C55A G56A
The yeast fitness of the first is lower: 0.592 for the first, 0.762 for the second.

C11U U19G C22G A42G G44C C55U and C11U C27U C31U A36C G44C A45G G56C A70U cannot be ordered by yeast fitness: ≤ 0.5 for the first, ≤ 0.5 for the second.

Compared with C11U C30U A65U C66G, C11U C55G is higher in yeast fitness: 0.585 for the first, 0.594 for the second.

First: C11U U16A G67A
Second: C11U G17A A57G
The yeast fitness of the first is higher: 0.551 for the first, ≤ 0.5 for the second.

C11U G39C G58A A70U and C11U G25C C55U cannot be ordered by yeast fitness: ≤ 0.5 for the first, ≤ 0.5 for the second.

C11U U19G U35G and C11U C33G C61U cannot be ordered by yeast fitness: ≤ 0.5 for the first, ≤ 0.5 for the second.

First: C11U G44A C55G
Second: C11U G38A
The yeast fitness of the first is lower: 0.572 for the first, 1.02 for the second.

First: C11U C49A
Second: C11U C49U
The yeast fitness of the first is lower: 0.724 for the first, 0.976 for the second.

Compared with C11U G38A C60U G67C, C11U G58A is higher in yeast fitness: ≤ 0.5 for the first, 1.01 for the second.

C11U C24U G44C C49A A69C and C11U C34A A36C cannot be ordered by yeast fitness: ≤ 0.5 for the first, ≤ 0.5 for the second.

Going from C11U C31A to C11U C31U, the yeast fitness rises from 0.725 to 0.804.

First: C11U C31G C46G C66U
Second: C11U G25A A43G G51C C55G
The yeast fitness of the first is lower: 0.564 for the first, 0.695 for the second.

Going from C11U C27A G50A A69U to C11U U28C, the yeast fitness rises from ≤ 0.5 to 0.918.

Compared with C11U U13G A20U U53G, C11U C33U G68C is higher in yeast fitness: ≤ 0.5 for the first, 0.527 for the second.

First: C11U C29U G67A A70U
Second: C11U U16C C24U A42C G56C A65C
The yeast fitness of the first is higher: 0.578 for the first, ≤ 0.5 for the second.

Compared with C11U G17U A40U A42U C49G G51A C66A G68C, C11U C34U is higher in yeast fitness: ≤ 0.5 for the first, 0.714 for the second.

C11U U19A C30G G68A and C11U C24U C34U C61U cannot be ordered by yeast fitness: ≤ 0.5 for the first, ≤ 0.5 for the second.

Compared with C11U G25A C29A A42C A45G, C11U G25A A70C is higher in yeast fitness: ≤ 0.5 for the first, 0.892 for the second.

Compared with C11U G18C G23C A57C, C11U U28C C29G is higher in yeast fitness: ≤ 0.5 for the first, 0.541 for the second.

First: C11U C29A
Second: C11U U13G U19A C22G G25A
The yeast fitness of the first is higher: 0.824 for the first, 0.604 for the second.

C11U G17C A37G G56C C61A A65G C66G and C11U U19G C27U G48A C61G cannot be ordered by yeast fitness: ≤ 0.5 for the first, ≤ 0.5 for the second.

First: C11U C31G C49G
Second: C11U C62U A70C
The yeast fitness of the first is lower: 0.696 for the first, 0.698 for the second.

C11U G17A C34U C55G and C11U U13A C27G C46A C49G cannot be ordered by yeast fitness: ≤ 0.5 for the first, ≤ 0.5 for the second.

First: C11U C29A U35C
Second: C11U C29G C31U C34G A70C
The yeast fitness of the first is lower: ≤ 0.5 for the first, 0.534 for the second.

Compared with C11U U19C, C11U G18C is lower in yeast fitness: 0.941 for the first, 0.728 for the second.

Going from C11U G58A G63A to C11U C62U, the yeast fitness rises from 0.74 to 0.943.

Going from C11U C62A to C11U C62G, the yeast fitness rises from 0.743 to 0.912.

First: C11U C30A U47A
Second: C11U C60G C62U G68C
The yeast fitness of the first is higher: 0.57 for the first, 0.505 for the second.

Compared with C11U U16A C60G C62G, C11U C30U C34G is higher in yeast fitness: ≤ 0.5 for the first, 0.576 for the second.

Going from C11U G48A G67C to C11U C31G C46A, the yeast fitness falls from 0.731 to 0.629.

First: C11U C31G C46G
Second: C11U C31U A42G C62U A69C
The yeast fitness of the first is higher: 0.673 for the first, ≤ 0.5 for the second.

C11U G44C C62A and C11U C29U G50A C66A cannot be ordered by yeast fitness: ≤ 0.5 for the first, ≤ 0.5 for the second.

First: C11U U16C C31U A69G
Second: C11U G41C C60G
The yeast fitness of the first is lower: ≤ 0.5 for the first, 0.647 for the second.

Going from C11U C30G A40U A45U C55G to C11U U16C U19A C29U, the yeast fitness falls from 0.604 to ≤ 0.5.

First: C11U C55U G68C
Second: C11U G12A C24U U47C
The yeast fitness of the first is higher: 0.537 for the first, ≤ 0.5 for the second.

Going from C11U C29A A57G to C11U C31U G41U C49U, the yeast fitness rises from ≤ 0.5 to 0.522.

Going from C11U C24U G44C C49A to C11U U16C G58C, the yeast fitness rises from ≤ 0.5 to 0.653.

C11U G12A A15C C31A G51A and C11U C55G G67A cannot be ordered by yeast fitness: ≤ 0.5 for the first, ≤ 0.5 for the second.

First: C11U C34A C46U
Second: C11U G23C G58A
The yeast fitness of the first is lower: ≤ 0.5 for the first, 0.669 for the second.

First: C11U C66U
Second: C11U C31U A37U A70U
The yeast fitness of the first is higher: 0.931 for the first, ≤ 0.5 for the second.

Going from C11U U19A A43U C49U U59A G63A to C11U G44A C61A, the yeast fitness rises from ≤ 0.5 to 0.823.

Going from C11U C29U C66U to C11U C33U A69U, the yeast fitness rises from 0.603 to 0.605.

First: C11U C34G A40C A43G G51C
Second: C11U U26A C34G
The yeast fitness of the first is lower: ≤ 0.5 for the first, 0.607 for the second.

C11U C46U G52C U59C C66U and C11U C29G A37C A42U A57G C61U G67A cannot be ordered by yeast fitness: ≤ 0.5 for the first, ≤ 0.5 for the second.

Going from C11U U19G G51C C61G to C11U C30U, the yeast fitness rises from ≤ 0.5 to 0.748.

Compared with C11U G48A A65U, C11U G48A A65C is lower in yeast fitness: 0.792 for the first, 0.663 for the second.

C11U C29A A57U C62U A70U and C11U C30G A40G G50C G51C cannot be ordered by yeast fitness: ≤ 0.5 for the first, ≤ 0.5 for the second.

First: C11U C62G C66A
Second: C11U G12A C66U
The yeast fitness of the first is lower: ≤ 0.5 for the first, 0.587 for the second.

C11U U16C C27U C31A U35C C55G C66U and C11U U13C C27G A69C cannot be ordered by yeast fitness: ≤ 0.5 for the first, ≤ 0.5 for the second.

First: C11U C61G A65C
Second: C11U U19A C60G G68A
The yeast fitness of the first is higher: 0.609 for the first, ≤ 0.5 for the second.

Compared with C11U G50A G63A, C11U C29U G38A G48C C62G is lower in yeast fitness: 0.606 for the first, ≤ 0.5 for the second.

First: C11U G38C C55G G67A
Second: C11U U19G G51C C66A
The yeast fitness of the first is lower: ≤ 0.5 for the first, 0.578 for the second.

C11U C29G C31U A57U and C11U U16A A36C A43G C62G A65U cannot be ordered by yeast fitness: ≤ 0.5 for the first, ≤ 0.5 for the second.

C11U G18A G23A A36U G48C and C11U C29G C55G A57G cannot be ordered by yeast fitness: ≤ 0.5 for the first, ≤ 0.5 for the second.

First: C11U G44C C61U
Second: C11U C34U G38A G44C C66U
The yeast fitness of the first is higher: 0.528 for the first, ≤ 0.5 for the second.

With C11U U19G C27U G48A C66U the yeast fitness was ≤ 0.5.
